An excerpt weighted towards active compounds, which were near 0.58% of everything screened.
zfTRPN1 agonist = activates the zebrafish TRPN1 channel; 220,000 compounds, 0.18% hits; HEK293 zebrafish TRPN1-YFP, Fluo-8 calcium fluorescence; 100% = response to 87 µM carbachol; activation, % at 3 µM;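 active means activation above its plate's cutoff, the mean activation of test wells on that plate plus 3 SD, cut at about 19% in these data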;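 further: 0% = DMSO alone and 100% = 87 µM carbachol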
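Control set: carbachol 87 µM as high control, DMSO as low control; system: HEK293 stable line with zebrafish TRPN1-YFP; read-out: % activation versus carbachol response; detection: intracellular calcium fluorescence with Fluo-8; doses: single test compound dose, 3 µM nominal, 0.3% DMSO; schedule: dye 1 h 37 °C plus 30 min RT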
OXTR potentiate = potentiates the human oxytocin receptor response; CHO-OTR cells, Fluo-8 calcium fluorescence, potentiator mode; 0% = oxytocin EC15, 100% = EC100; 320,000 compounds, 0.061% hits; activation, % at 3 µM; AID 2445; P30559;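 active means activation above that plate's cutoff, the mean activation of tested compounds plus 3 SD, cut at about 6.6% in these data, passing the limit was not always enough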;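 further: 100% uses oxytocin at 75 nM as the full agonist control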
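Assay system: CHO-OTR cells, human receptor / Also added: oxytocin at about EC15, sub-maximal agonist stimulus / Dosing: single dose, 3.0 µM nominal final compound concentration / Incubation: 6 min pre-incubation, 100 s read / Technique: Fluo-8 calcium dye fluorescence / Read-out: % activation vs EC15 and EC100 oxytocin / Benchmarks: EC15 oxytocin low, 75 nM oxytocin high / Replicates: singlicate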
OXTR ag = human OXTR agonism; P30559; CHO-OTR cells, Fluo-8 calcium fluorescence; normalized: DMSO 0%, oxytocin 100%; activation, % at 3 µM; 320,000 compounds, 0.32% hits;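 active means activation above the mean of all tested compounds plus 3 SD, cutoff set per screening run, cut at about 20% in these data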;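 further: peak over basal fluorescence ratio from a 100 s FLIPR kinetic read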
V1R ag counter = V1a receptor agonism, counter-screen for OXTR agonists | 320,000 compounds, 0.25% hits | P37288 | CHO-V1R cells, Fluo-8 calcium fluorescence, agonist mode; 0% DMSO, 100% 3 nM vasopressin | AID 2797 | activation, % at 3 µM;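 active means activation above the mean activation of all tested compounds plus 3 SD, per screening run, cut at about 20% in these data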;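 further: signal is peak over basal fluorescence ratio across a 100 second FLIPR read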
TRPML3 ag = agonists of human TRPML3 channel; HEK293 TRPML3-YFP, Fluo-8 calcium fluorescence; 100% = the carbachol control signal; activation, % at 3 µM; Q8TDD5; AID 1448; 220,000 compounds, 0.29% hits;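 active means activation above its plate's cutoff, the mean activation of the plate's test wells plus 3 SD, cut at about 12% in these data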;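 further: 0% = DMSO only wells and 100% = carbachol wells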
Target sequence (Q8TDD5 whole entry, looked up): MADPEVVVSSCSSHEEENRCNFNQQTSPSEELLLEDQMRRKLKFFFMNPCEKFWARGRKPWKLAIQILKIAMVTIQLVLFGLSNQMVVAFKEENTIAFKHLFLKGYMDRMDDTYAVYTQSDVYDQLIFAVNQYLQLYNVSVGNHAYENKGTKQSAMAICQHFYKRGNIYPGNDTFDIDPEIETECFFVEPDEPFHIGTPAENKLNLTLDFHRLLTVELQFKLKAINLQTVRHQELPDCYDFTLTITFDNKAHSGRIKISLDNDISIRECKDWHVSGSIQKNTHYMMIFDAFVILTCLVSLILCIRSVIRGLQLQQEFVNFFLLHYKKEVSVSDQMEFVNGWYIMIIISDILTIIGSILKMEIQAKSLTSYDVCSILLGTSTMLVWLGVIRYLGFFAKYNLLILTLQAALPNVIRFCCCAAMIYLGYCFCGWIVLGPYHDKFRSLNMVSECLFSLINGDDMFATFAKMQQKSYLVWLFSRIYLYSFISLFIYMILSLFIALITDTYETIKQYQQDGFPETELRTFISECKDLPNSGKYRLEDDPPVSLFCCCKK
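Test system: HEK293 cells stably carrying human TRPML3-YFP; Doses: single dose, 3 µM final nominal compound, 0.3% DMSO final; Schedule: dye loading 1 h 37 °C then 30 min ambient, 125 s read; Technique: Fluo-8 calcium fluorescence; Benchmarks: high control carbachol 87 µM, low control DMSO.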
OXTR pot confirm = confirmation of human oxytocin receptor potentiators | AID 434985 | 180 tested, under 10 active | CHO-OTR cells, Fluo-8 calcium fluorescence, potentiation; scaled from low-dose to maximal oxytocin | activation, % at 3 µM | shares compounds with OXTR potentiate;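 active means mean percent activation over triplicates above a cutoff set from solvent-only control plates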;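 further: compounds tested in the presence of an EC15 dose of oxytocin; 0% = EC15 oxytocin with DMSO and 100% = EC100 oxytocin with DMSO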
An asterisk follows results filed as active.

How did C[C@H](CO)N1C[C@H](C)[C@@H](CN(C)C(=O)Nc2ccc(C(F)(F)F)cc2)Oc2c(cccc2N(C)C)C1=O do in these assays?
OXTR potentiate: 12.1*; OXTR ag: -0.5; V1R ag counter: 0.1; OXTR pot confirm: 0.0

Results for O=C1C=C(/C=C/C2C=CC=CC2)C[C@@H](c2ccc(Cl)cc2)C1 (stereo partly specified) ?
OXTR potentiate: -7.8; OXTR ag: 1.8; V1R ag counter: -0.2

Results for COc1ccc(NCC(=O)Nc2cccc(S(=O)(=O)N3CCCC3)c2)cc1Cl ?
OXTR potentiate: -11.7; OXTR ag: 13.8; V1R ag counter: 7.6

What do the screens show for `O=C(CSc1cn[nH]n1)Nc1ccccc1C(=O)O`?
OXTR potentiate: -7.2; OXTR ag: -0.3; V1R ag counter: -0.4

Results for COc1ccc(/C(C)=N/NC(=O)c2cc(C)[nH]n2)c(OC)c1 ?
OXTR potentiate: -0.3; OXTR ag: 0.3; V1R ag counter: 0.4

What do the screens show for `Cn1c(=O)c2c(nc(NCCCO)n2Cc2cccc(Br)c2)n(C)c1=O`?
zfTRPN1 agonist: -0.3; OXTR potentiate: 11.2*; OXTR ag: 0.7; V1R ag counter: 0.4; TRPML3 ag: 0.2; OXTR pot confirm: -5.8

How did CC[C@@]1(O)C(=O)OCc2c1cc1n(c2=O)Cc2cc3c(N)cccc3nc2-1 do in these assays?
OXTR potentiate: 14.6*; OXTR ag: -0.4; V1R ag counter: 0.2; OXTR pot confirm: -3.1

How did Cc1nc2ccccc2nc1OCc1ccc([N+](=O)[O-])cc1 do in these assays?
zfTRPN1 agonist: 1.0; OXTR potentiate: -0.6; OXTR ag: -0.8; V1R ag counter: 1.0; TRPML3 ag: 0.6

What do the screens show for `COc1ccc(CNC(=O)[C@H](C)NC(=O)C2CC(=O)N(c3ccc4c(c3)OCO4)C2)cc1` (stereo partly specified)?
OXTR potentiate: 13.7*; OXTR ag: -0.5; V1R ag counter: -0.3; OXTR pot confirm: -1.1

How did CC(C)CC1NC(=O)c2cc(Cl)ccc2-n2c1nc1cc(F)ccc1c2=O (stereo unspecified) do in these assays?
OXTR potentiate: 14.9*; OXTR ag: -2.6; V1R ag counter: -1.0; OXTR pot confirm: 2.6

What do the screens show for `O=C(Nc1ccc(Cl)cc1)Nc1ccc(N2CCOCC2)cc1`?
zfTRPN1 agonist: 2.7; OXTR potentiate: -14.1; OXTR ag: 2.0; V1R ag counter: 3.0; TRPML3 ag: 0.7

Results for Cc1sc(NC(=O)CS(=O)(=O)c2ccccc2)c(C(N)=O)c1C ?
OXTR potentiate: 8.1*; OXTR ag: -1.5; V1R ag counter: 0.1; OXTR pot confirm: -7.8

What do the screens show for `COc1cc(Nc2cc(C)nc3ncnn23)cc(OC)c1`?
zfTRPN1 agonist: 0.6; OXTR potentiate: 6.4*; OXTR ag: -2.3; V1R ag counter: -0.8; TRPML3 ag: -0.1; OXTR pot confirm: -3.3

What do the screens show for `O=C(NCc1ccccn1)c1ccc(Cl)c(S(=O)(=O)Nc2ccccc2C(=O)NCc2ccccn2)c1`?
zfTRPN1 agonist: 0.2; OXTR potentiate: 13.7*; OXTR ag: -1.6; V1R ag counter: 0.6; TRPML3 ag: 0.1; OXTR pot confirm: -5.5

What do the screens show for `CCc1cc2c(-c3ccccc3)cc(=O)oc2cc1OC(C)C(=O)NCC1CCC(C(=O)O)CC1` (stereo unspecified)?
OXTR potentiate: 9.8*; OXTR ag: 0.7; V1R ag counter: -0.3; OXTR pot confirm: -2.4

What do the screens show for `CCOc1cccc(C2C(C(=O)c3ccco3)=C(O)C(=O)N2c2nnc(C)s2)c1` (stereo unspecified)?
OXTR potentiate: -7.4; OXTR ag: 1.1; V1R ag counter: 2.5

Results for COc1cc(C(=O)NCC(=O)N2CCN(S(=O)(=O)c3ccccc3C(F)(F)F)CC2)cc(OC)c1OC ?
OXTR potentiate: -0.5; OXTR ag: -0.1; V1R ag counter: 0.6

Results for COC(=O)c1ncccc1SC ?
zfTRPN1 agonist: 2.9; OXTR potentiate: 3.4; OXTR ag: 0.7; V1R ag counter: 0.3; TRPML3 ag: 0.4

How did CN(c1ccccc1C(=O)Nc1ccc(S(=O)(=O)N2CCCCC2)cc1)S(C)(=O)=O do in these assays?
zfTRPN1 agonist: 1.8; OXTR potentiate: 10.9*; OXTR ag: 0.6; V1R ag counter: 0.3; TRPML3 ag: 0.0; OXTR pot confirm: -7.9

Results for COc1ccccc1OCC(=O)Nc1cc(S(=O)(=O)N2CCOCC2)ccc1N1CCCCC1 ?
OXTR potentiate: -4.9; OXTR ag: 0.8; V1R ag counter: 1.0

What do the screens show for `Cc1cc(NC(=O)COC(=O)[C@@H](NS(=O)(=O)c2ccccc2)C(C)C)no1`?
zfTRPN1 agonist: 0.6; OXTR potentiate: 0.1; OXTR ag: 0.2; V1R ag counter: 2.8; TRPML3 ag: 0.2

Results for C[C@H](CO)N1C[C@H](C)[C@@H](CN(C)S(=O)(=O)c2cccs2)Oc2ccc(NC(=O)Nc3ccccc3)cc2C1=O ?
OXTR potentiate: 14.9*; OXTR ag: 2.6; V1R ag counter: 2.9; OXTR pot confirm: -6.8

Results for Cc1cccc(Cn2c(NCCO)nc3c2c(=O)n(C)c(=O)n3C)c1 ?
zfTRPN1 agonist: 0.8; OXTR potentiate: 3.2; OXTR ag: -0.6; V1R ag counter: 0.9; TRPML3 ag: 0.6

Results for Cc1ccc(Cl)cc1NC(=O)COC(=O)CC1CCCCC1 ?
OXTR potentiate: -8.1; OXTR ag: -1.8; V1R ag counter: -1.0

Results for COc1ccc(C(=O)NNC(=O)c2ccc(F)c(S(=O)(=O)N3CCOCC3)c2)cc1 ?
OXTR potentiate: 13.7*; OXTR ag: 1.5; V1R ag counter: 0.7; OXTR pot confirm: -5.1

How did O=C1c2nccnc2C(=O)N1c1ccc(F)cc1 do in these assays?
zfTRPN1 agonist: 0.6; OXTR potentiate: 10.5*; OXTR ag: 1.3; V1R ag counter: 1.2; TRPML3 ag: 0.6; OXTR pot confirm: -0.8

Results for O=C1c2ccccc2C(=O)N1Cc1ccc2c(c1)OCO2 ?
zfTRPN1 agonist: -1.1; OXTR potentiate: -5.8; OXTR ag: -0.2; V1R ag counter: -0.1; TRPML3 ag: -0.4

How did CCOC(=O)c1c(C)[nH]c(C(=O)CN2C(=O)NC3(CCCC3)C2=O)c1C do in these assays?
zfTRPN1 agonist: 2.3; OXTR potentiate: 6.3*; OXTR ag: 1.2; V1R ag counter: 0.4; TRPML3 ag: 1.3; OXTR pot confirm: -6.6

Results for CCOC(=O)N[C@H](Cc1c[nH]c2ccccc12)C(=O)NC1CC1 ?
zfTRPN1 agonist: -0.7; OXTR potentiate: 10.4*; OXTR ag: 1.2; V1R ag counter: 0.4; TRPML3 ag: -0.5; OXTR pot confirm: -1.6

Screening data from PubChem.
